The results in this text go back to ChEMBL document CHEMBL3745647, “Design, synthesis and biological evaluation of pyrazolyl-nitroimidazole derivatives as potential EGFR/HER-2 kinase inhibitors” (Bioorg Med Chem Lett, 2016).

Data set [1] has as its target Epidermal growth factor receptor (Homo sapiens, UniProt P00533). Description: Inhibition of His-tagged EGFR cytoplasmic domain (645-1186 aa) (unknown origin) assessed as inhibition of autophosphorylation by TR-fluorometry.
Another data set has as its system HepG2. Description: Antiproliferative activity against human HepG2 cells after 12 hrs by MTT assay. The class given is functional, cell-based. Particulars: HepG2, 12 h. A general note: Tetrazolium assays rely on reduction of a dye to a coloured formazan, in cell work by metabolically active cells.
The subject of another data set is HeLa. The data set can be described thus: Antiproliferative activity against human HeLa cells after 12 hrs by MTT assay. The class given is functional, cell-based.
For the next data set, the system named is MCF7. The data set can be described thus: Antiproliferative activity against human MCF7 cells after 12 hrs by MTT assay. Format: functional, cell-based. Particulars: MCF7, 12 h.
The nature of data set [2]: Antiproliferative activity against mouse B16F10 cells after 12 hrs by MTT assay. Format: functional, cell-based. As to conditions: B16-F10, 12 h.
Data set [3] concerns the target Receptor tyrosine-protein kinase erbB-2 (Homo sapiens, UniProt P04626). Description: Inhibition of His-tagged human HER-2 cytoplasmic domain (676-1245 aa) (unknown origin) assessed as inhibition of autophosphorylation by TR-fluorometry.
Data set [4] in a line: Cytotoxicity against human HEK293T cells for 24 hrs by MTT assay. Format: cell-based, HEK-293T. In short, it runs like this:
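293T human kidney epithelial cells exposed to multiple concentrations and viability read by MTT.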

Sequence of Epidermal growth factor receptor (P00533 whole entry, the tested form may be a part): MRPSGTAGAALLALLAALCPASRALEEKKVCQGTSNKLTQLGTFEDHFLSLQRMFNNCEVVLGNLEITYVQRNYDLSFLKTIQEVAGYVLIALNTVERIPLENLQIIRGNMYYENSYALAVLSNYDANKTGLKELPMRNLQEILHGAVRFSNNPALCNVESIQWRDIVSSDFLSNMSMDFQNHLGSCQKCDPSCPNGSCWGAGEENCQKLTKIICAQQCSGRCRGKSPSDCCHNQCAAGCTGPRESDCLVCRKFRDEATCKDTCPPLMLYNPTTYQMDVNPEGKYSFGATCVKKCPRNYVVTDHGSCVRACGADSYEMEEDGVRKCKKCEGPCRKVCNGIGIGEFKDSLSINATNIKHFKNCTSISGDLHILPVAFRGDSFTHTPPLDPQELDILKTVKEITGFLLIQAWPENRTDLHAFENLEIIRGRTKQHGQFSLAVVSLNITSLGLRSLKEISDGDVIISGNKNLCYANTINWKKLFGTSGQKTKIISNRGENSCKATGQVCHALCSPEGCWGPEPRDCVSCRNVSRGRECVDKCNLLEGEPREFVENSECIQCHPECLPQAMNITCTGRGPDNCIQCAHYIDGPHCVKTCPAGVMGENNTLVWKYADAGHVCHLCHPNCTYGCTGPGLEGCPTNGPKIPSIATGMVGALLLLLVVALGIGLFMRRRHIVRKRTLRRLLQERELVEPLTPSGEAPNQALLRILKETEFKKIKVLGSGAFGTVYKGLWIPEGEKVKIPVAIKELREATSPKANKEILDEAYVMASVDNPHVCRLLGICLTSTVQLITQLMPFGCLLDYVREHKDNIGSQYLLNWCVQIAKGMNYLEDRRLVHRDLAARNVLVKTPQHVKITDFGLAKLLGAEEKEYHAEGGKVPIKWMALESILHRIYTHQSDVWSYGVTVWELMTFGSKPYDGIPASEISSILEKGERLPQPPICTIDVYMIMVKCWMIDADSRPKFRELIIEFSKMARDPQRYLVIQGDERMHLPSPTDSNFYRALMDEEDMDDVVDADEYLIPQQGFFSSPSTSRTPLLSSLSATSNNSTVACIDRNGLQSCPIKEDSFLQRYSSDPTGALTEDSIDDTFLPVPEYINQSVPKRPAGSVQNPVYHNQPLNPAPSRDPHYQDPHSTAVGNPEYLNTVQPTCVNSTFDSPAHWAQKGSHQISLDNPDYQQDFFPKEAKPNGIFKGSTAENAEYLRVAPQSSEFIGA
Sequence of Receptor tyrosine-protein kinase erbB-2 (P04626 whole entry, the tested form may be a part): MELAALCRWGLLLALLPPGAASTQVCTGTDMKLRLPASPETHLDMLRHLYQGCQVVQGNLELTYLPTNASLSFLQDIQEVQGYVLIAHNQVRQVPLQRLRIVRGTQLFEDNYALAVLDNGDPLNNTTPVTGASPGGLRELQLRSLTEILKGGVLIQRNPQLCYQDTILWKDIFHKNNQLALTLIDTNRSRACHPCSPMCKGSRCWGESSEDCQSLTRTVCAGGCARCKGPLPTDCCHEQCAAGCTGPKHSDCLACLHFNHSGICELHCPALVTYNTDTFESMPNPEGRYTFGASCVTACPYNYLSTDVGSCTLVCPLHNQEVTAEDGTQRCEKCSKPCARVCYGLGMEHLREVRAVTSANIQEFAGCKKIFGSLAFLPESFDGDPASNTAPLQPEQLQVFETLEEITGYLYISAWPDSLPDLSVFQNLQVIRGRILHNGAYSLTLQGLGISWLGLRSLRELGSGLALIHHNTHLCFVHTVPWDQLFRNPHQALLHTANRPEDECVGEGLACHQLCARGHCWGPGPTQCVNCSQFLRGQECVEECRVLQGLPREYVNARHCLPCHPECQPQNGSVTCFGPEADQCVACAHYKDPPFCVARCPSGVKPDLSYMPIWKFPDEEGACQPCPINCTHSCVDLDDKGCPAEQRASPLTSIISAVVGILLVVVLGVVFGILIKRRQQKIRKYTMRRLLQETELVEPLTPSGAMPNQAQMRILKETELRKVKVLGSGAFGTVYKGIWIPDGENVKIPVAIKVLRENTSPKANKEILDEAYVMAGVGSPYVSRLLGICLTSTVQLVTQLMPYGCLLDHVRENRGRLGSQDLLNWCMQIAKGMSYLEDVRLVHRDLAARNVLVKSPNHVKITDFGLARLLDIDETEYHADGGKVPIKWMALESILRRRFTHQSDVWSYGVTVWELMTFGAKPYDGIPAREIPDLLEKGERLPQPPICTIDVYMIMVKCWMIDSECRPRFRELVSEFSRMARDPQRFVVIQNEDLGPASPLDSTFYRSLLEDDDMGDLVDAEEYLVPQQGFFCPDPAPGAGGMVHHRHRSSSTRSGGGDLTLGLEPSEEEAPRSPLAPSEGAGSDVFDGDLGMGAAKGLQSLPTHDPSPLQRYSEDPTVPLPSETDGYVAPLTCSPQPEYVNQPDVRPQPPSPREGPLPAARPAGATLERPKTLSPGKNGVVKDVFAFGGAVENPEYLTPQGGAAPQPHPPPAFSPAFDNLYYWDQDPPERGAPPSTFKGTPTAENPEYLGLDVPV

Consider `CC(=O)N1N=C(c2ccc(C)cc2)CC1c1ccc(C(=O)OCCn2c([N+](=O)[O-])cnc2C)cc1` (configuration not stated), for which the IC50 in data set [1] (read-out: IC50) is 10.9 µM; in data set [1] (read-out: pIC50 (converted)), 10.9 µM; in the data set with HepG2, 50.2 µM; in the data set on HeLa it was 76.8 µM; in the data set on MCF7, 70.7 µM; in data set [2], above 100 µM. Further, in data set [3], the IC50 was 13.2 µM.

Consider `CC(=O)N1N=C(c2ccc(F)cc2)CC1c1ccc(C(=O)OC(C)Cn2c([N+](=O)[O-])cnc2C)cc1` (configuration not stated), for which the IC50 in data set [1] (read-out: IC50) was 6.58 µM; in data set [1] (read-out: pIC50 (converted)), 6.59 µM; with HepG2, 8.89 µM; in the data set with HeLa it was 7.42 µM; in the data set with MCF7, 5.21 µM; in data set [2], 15.5 µM. The IC50 in data set [3] worked out at 8.54 µM.

Regarding `COc1ccc(C2=NN(C(C)=O)C(c3ccc(C(=O)OC(C)Cn4c([N+](=O)[O-])cnc4C)cc3)C2)cc1` (configuration not stated), the IC50 in data set [1] (read-out: IC50) is 21.3 µM; in data set [1] (read-out: pIC50 (converted)), 21.3 µM; in the data set with HepG2 it was 25.2 µM; with HeLa, 35.1 µM; in the data set with MCF7, 28 µM; in data set [2], 40.6 µM. Moreover, the IC50 in data set [3] was found to be 12 µM.

The compound `C#Cc1cccc(Nc2ncnc3cc(OCCOC)c(OCCOC)cc23)c1` [ERLOTINIB] came in with a CC50 at 24 h in data set [4] of 105 µM.

Consider `CS(=O)(=O)CCNCc1ccc(-c2ccc3ncnc(Nc4ccc(OCc5cccc(F)c5)c(Cl)c4)c3c2)o1` [LAPATINIB], for which the CC50 at 24 h in data set [4] turned out to be 123 µM. In addition, the IC50 with HepG2 was 0.27 µM; in the data set on HeLa, 0.12 µM; with MCF7, 0.47 µM; in data set [2], 0.21 µM.

With `CC(=O)N1N=C(c2ccc(Br)cc2)CC1c1ccc(C(=O)OC(C)Cn2c([N+](=O)[O-])cnc2C)cc1` (configuration not stated), the IC50 was 5.96 µM in data set [1] (read-out: IC50); 5.97 µM in data set [1] (read-out: pIC50 (converted)); 9.02 µM with HepG2; 11.8 µM with HeLa; 8.92 µM with MCF7; 10.8 µM in data set [2]. For the same compound, the IC50 in data set [3] is 8.27 µM.

Take `CCOc1ccc(C2=NN(C(C)=O)C(c3ccc(C(=O)OC(C)Cn4c([N+](=O)[O-])cnc4C)cc3)C2)cc1` (configuration not stated): the IC50 was 26.9 µM in data set [1] (read-out: IC50); 27 µM in data set [1] (read-out: pIC50 (converted)); 38.8 µM in the data set on HepG2; 47.6 µM in the data set with HeLa; 40.6 µM in the data set on MCF7; 46.6 µM in data set [2]. Moreover, in data set [3], the IC50 was 18.1 µM.

Consider `CC(=O)N1N=C(c2ccc(I)cc2)CC1c1ccc(C(=O)OC(C)Cn2c([N+](=O)[O-])cnc2C)cc1` (configuration not stated), for which the IC50 is 10.7 µM in data set [1] (read-out: IC50); 10.7 µM in data set [1] (read-out: pIC50 (converted)); 9.98 µM with HepG2; 25.6 µM in the data set with HeLa; 9.77 µM in the data set with MCF7; 19.1 µM in data set [2]. In addition, the IC50 in data set [3] worked out at 12.7 µM.

`CC(=O)N1N=C(c2ccc(F)cc2)CC1c1ccc(C(=O)OCCn2c([N+](=O)[O-])cnc2C)cc1` (configuration not stated) showed a CC50 at 24 h in data set [4] of 118 µM. Besides, the IC50 is 1.89 µM with HepG2; 2.45 µM with HeLa; 1.67 µM with MCF7; 4.19 µM in data set [2]; 4.07 µM in data set [3].

In the case of `CC(=O)N1N=C(c2ccc([N+](=O)[O-])cc2)CC1c1ccc(C(=O)OCCn2c([N+](=O)[O-])cnc2C)cc1` (configuration not stated), the IC50 is 0.6 µM in data set [1] (read-out: IC50); 0.601 µM in data set [1] (read-out: pIC50 (converted)); 1.75 µM in the data set on HepG2; 0.15 µM in the data set on HeLa; 1.13 µM with MCF7; 0.38 µM in data set [2]. For the same compound, in data set [3], the IC50 came to 2.06 µM. In addition, the CC50 at 24 h in data set [4] was 78.8 µM.

With `CC(=O)N1N=C(c2ccc(Cl)cc2)CC1c1ccc(C(=O)OC(C)Cn2c([N+](=O)[O-])cnc2C)cc1` (configuration not stated), the IC50 in data set [1] (read-out: IC50) was 9.26 µM; in data set [1] (read-out: pIC50 (converted)), 9.27 µM; in the data set with HepG2 it was 12.2 µM; in the data set on HeLa, 15.6 µM; with MCF7, 8.82 µM; in data set [2] it was 22.2 µM. Further, in data set [3], the IC50 turned out to be 9.96 µM.

On to `CC(=O)N1N=C(c2ccc(I)cc2)CC1c1ccc(C(=O)OCCn2c([N+](=O)[O-])cnc2C)cc1` (configuration not stated), for which the IC50 was 1.26 µM in data set [1] (read-out: IC50); 1.26 µM in data set [1] (read-out: pIC50 (converted)); 6.28 µM with HepG2; 7.53 µM with HeLa; 4.85 µM with MCF7; 11.8 µM in data set [2]. In data set [3], the IC50 was found to be 2.75 µM.

`CC(=O)N1N=C(c2ccc(Br)cc2)CC1c1ccc(C(=O)OCCn2c([N+](=O)[O-])cnc2C)cc1` (configuration not stated): the IC50 is 4.13 µM in data set [1] (read-out: IC50); 4.13 µM in data set [1] (read-out: pIC50 (converted)); 3.82 µM with HepG2; 2.82 µM in the data set with HeLa; 5.56 µM with MCF7; 13.1 µM in data set [2]. Also, the IC50 in data set [3] was 3.45 µM.

As to `CC(=O)N1N=C(c2ccc(Cl)cc2)CC1c1ccc(C(=O)OCCn2c([N+](=O)[O-])cnc2C)cc1` (configuration not stated), the IC50 in data set [1] (read-out: IC50) is 7.37 µM; in data set [1] (read-out: pIC50 (converted)), 7.38 µM; with HepG2, 3.31 µM; in the data set on HeLa, 4.13 µM; in the data set with MCF7 it was 2.27 µM; in data set [2], 4.82 µM. The IC50 in data set [3] was 4.1 µM. In addition, the midpoint of cytotoxicity in data set [4], the CC50 at 24 h, lay at 138 µM.

Consider `CCOc1ccc(C2=NN(C(C)=O)C(c3ccc(C(=O)OCCn4c([N+](=O)[O-])cnc4C)cc3)C2)cc1` (configuration not stated), for which the IC50 was 15.2 µM in data set [1] (read-out: IC50); 15.2 µM in data set [1] (read-out: pIC50 (converted)); 19.3 µM in the data set on HepG2; 31.4 µM in the data set on HeLa; 20.6 µM with MCF7; 38.9 µM in data set [2]. For the same compound, the IC50 in data set [3] turned out to be 14.9 µM.

Consider `CC(=O)N1N=C(c2ccccc2)CC1c1ccc(C(=O)OC(C)Cn2c([N+](=O)[O-])cnc2C)cc1` (configuration not stated), for which the IC50 in data set [1] (read-out: IC50) was 12.2 µM; in data set [1] (read-out: pIC50 (converted)) it was 12.2 µM; in the data set with HepG2, 43.8 µM; in the data set on HeLa, 45.2 µM; in the data set with MCF7 it was 49.9 µM; in data set [2] it was 68.2 µM. Besides, the IC50 in data set [3] was 17 µM.

Regarding `CC(=O)N1N=C(c2ccc(C(F)(F)F)cc2)CC1c1ccc(C(=O)OC(C)Cn2c([N+](=O)[O-])cnc2C)cc1` (configuration not stated), the IC50 in data set [1] (read-out: IC50) is 6.67 µM; in data set [1] (read-out: pIC50 (converted)), 6.68 µM; with HepG2 it was 2.21 µM; in the data set with HeLa, 0.42 µM; in the data set with MCF7, 2.18 µM; in data set [2], 5.87 µM. Besides, in data set [3], the IC50 was 5.62 µM. In data set [4], the CC50 at 24 h turned out to be 92.6 µM.

`COc1ccc(C2=NN(C(C)=O)C(c3ccc(C(=O)OCCn4c([N+](=O)[O-])cnc4C)cc3)C2)cc1` (configuration not stated): the IC50 in data set [1] (read-out: IC50) is 8.54 µM; in data set [1] (read-out: pIC50 (converted)) it was 8.55 µM; in the data set with HepG2 it was 15.8 µM; in the data set with HeLa it was 27.9 µM; in the data set with MCF7, 30.2 µM; in data set [2], 36.2 µM. Also, the IC50 in data set [3] came out at 17.3 µM.

As to `CC(=O)N1N=C(c2ccccc2)CC1c1ccc(C(=O)OCCn2c([N+](=O)[O-])cnc2C)cc1` (configuration not stated), the IC50 was 9.58 µM in data set [1] (read-out: IC50); 9.59 µM in data set [1] (read-out: pIC50 (converted)); 42.2 µM in the data set on HepG2; 48.8 µM in the data set on HeLa; 58.2 µM in the data set with MCF7; 62.7 µM in data set [2]. The IC50 in data set [3] is 14 µM.

`CC(=O)N1N=C(c2ccc([N+](=O)[O-])cc2)CC1c1ccc(C(=O)OC(C)Cn2c([N+](=O)[O-])cnc2C)cc1` (configuration not stated): the IC50 was 1.45 µM in data set [1] (read-out: IC50); 1.45 µM in data set [1] (read-out: pIC50 (converted)); 3.62 µM with HepG2; 3.78 µM in the data set with HeLa; 3.33 µM with MCF7; 12.2 µM in data set [2]. Further, in data set [3], the IC50 is 3.53 µM. Besides, the CC50 at 24 h in data set [4] worked out at 168 µM.

Consider `CC(=O)N1N=C(c2ccc(C)cc2)CC1c1ccc(C(=O)OC(C)Cn2c([N+](=O)[O-])cnc2C)cc1` (configuration not stated), for which the IC50 in data set [1] (read-out: IC50) was 25.6 µM; in data set [1] (read-out: pIC50 (converted)), 25.6 µM; in the data set on HepG2, 58.1 µM; with HeLa, 72.1 µM; with MCF7, 92.1 µM; in data set [2] it was above 100 µM. In data set [3], the IC50 worked out at 18.9 µM.

In general, CC50 refers to the concentration giving 50% cytotoxicity. A lower CC50 goes with greater toxicity to the cells.
